{"source": "ChEMBL document CHEMBL1914440", "about": "“Discovery of potent, selective, and orally bioavailable alkynylphenoxyacetic acid CRTH2 (DP2) receptor antagonists for the treatment of allergic inflammatory diseases” (J Med Chem, 2011)", "key": {"[1]": {"target": "Prostaglandin E2 receptor EP2 subtype (Homo sapiens) (UniProt P43116)", "sequence (P43116 whole entry)": "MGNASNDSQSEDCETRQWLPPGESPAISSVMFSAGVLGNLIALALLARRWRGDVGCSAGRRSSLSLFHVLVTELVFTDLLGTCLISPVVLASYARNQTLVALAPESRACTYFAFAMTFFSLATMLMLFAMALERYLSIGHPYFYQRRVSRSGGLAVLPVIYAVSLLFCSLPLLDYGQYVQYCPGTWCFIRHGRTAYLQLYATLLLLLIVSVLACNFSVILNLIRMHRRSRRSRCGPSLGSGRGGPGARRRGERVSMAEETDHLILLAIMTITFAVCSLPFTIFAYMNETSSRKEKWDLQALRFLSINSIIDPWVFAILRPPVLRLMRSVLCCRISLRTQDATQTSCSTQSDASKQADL", "test": "Inhibition of EP2 receptor at 10 uM", "summary_of_the_method": "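Selectivity screen: panel of 50 receptor and ion-channel targets, tested at 10 μM; EP2 by binding assay; GABA-gated Cl− channel from rat. Result expressed as % inhibition.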"}, "[2]": {"target": "T1, Prostaglandin D2 receptor 2 (Homo sapiens, UniProt Q9Y5Y4)", "T1 sequence (Q9Y5Y4 whole entry)": "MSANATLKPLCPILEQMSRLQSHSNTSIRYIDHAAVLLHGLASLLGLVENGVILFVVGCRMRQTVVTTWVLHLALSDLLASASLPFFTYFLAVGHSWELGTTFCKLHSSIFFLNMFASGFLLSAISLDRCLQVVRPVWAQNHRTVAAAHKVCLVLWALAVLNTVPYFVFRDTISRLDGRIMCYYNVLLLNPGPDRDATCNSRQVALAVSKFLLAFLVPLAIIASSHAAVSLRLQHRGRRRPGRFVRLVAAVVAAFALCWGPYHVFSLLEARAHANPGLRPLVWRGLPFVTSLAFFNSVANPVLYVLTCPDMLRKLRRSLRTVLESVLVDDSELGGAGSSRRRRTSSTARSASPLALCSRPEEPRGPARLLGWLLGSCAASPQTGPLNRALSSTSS", "test": "Antagonist activity human CRTH2 expressed in chinese hamster CHO cells assessed as inhibition of PGD2-induced [35S]GTPgamma binding by liquid scintillation counting", "type": "functional, cell-based", "summary_of_the_method": "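10 μg human CRTH2 membranes in 20 mM HEPES/KOH pH 7.4, 10 mM MgCl2, 10 μg/mL saponin, 3 μM GDP, 150 mM NaCl, 2% DMSO, 30 °C. Preincubated 10 min, then 0.15 nM [35S]GTPγS for 30 min; stopped by centrifugation. Antagonism tested against 80 nM PGD2. Nonspecific binding with 10 μM GTPγS. Run without BSA.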"}, "[3]": {"target": "Aldo-keto reductase family 1 member B1 (Homo sapiens, UniProt P15121)", "test": "Antagonist activity at AR", "type": "functional"}, "Mus musculus [4]": {"test_system": "Mus musculus", "test": "Antiinflammatory activity in BALB/c mouse model assessed as inhibition of ovalbumin-induced eosinophil accumulation in bronchoalveolar lavage fluid at 3 mg/kg, po administered 1 hr prior to and 7 hrs after ovalbumin challenge for 3 days measured 8 hrs after final dose by cell counting", "type": "functional", "conditions": "Lung", "summary_of_the_method": "(§1)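 Compound given by oral gavage 1 h before and 7 h after each challenge. BAL taken 8 h after the last challenge. Total cells counted by hemocytometer; eosinophils counted on DiffQuik-stained cytospins. Reported as mean % inhibition ± SEM.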"}, "[5]": {"test": "Clearance in BALB/c mouse at 5 mg/kg, po by LC/MS/MS analysis", "type": "ADME, organism-based", "parameters": "dose 5 mg/kg, route oral", "conditions": "in vivo"}, "[6]": {"target": "T2, Prostaglandin D2 receptor (Homo sapiens, UniProt Q13258)", "T2 sequence (Q13258 whole entry)": "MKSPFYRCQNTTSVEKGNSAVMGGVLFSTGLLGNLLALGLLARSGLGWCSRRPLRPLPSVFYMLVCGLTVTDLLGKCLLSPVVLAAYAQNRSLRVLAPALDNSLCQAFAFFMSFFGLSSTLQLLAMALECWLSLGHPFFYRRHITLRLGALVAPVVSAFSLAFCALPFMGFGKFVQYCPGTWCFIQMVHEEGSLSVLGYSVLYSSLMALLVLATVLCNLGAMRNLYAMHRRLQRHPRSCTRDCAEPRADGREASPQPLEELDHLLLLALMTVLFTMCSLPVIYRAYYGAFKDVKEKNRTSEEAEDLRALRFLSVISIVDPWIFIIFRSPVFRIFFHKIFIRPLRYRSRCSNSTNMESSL", "test": "Antagonist activity at DP1 by cAMP functional assay", "summary_of_the_method": "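DP1 functional antagonism measured in a cAMP assay.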"}, "Mus musculus [7]": {"test_system": "Mus musculus", "test": "Antiinflammatory activity in BALB/c mouse model assessed as inhibition of ovalbumin-induced eosinophil accumulation in bronchoalveolar lavage fluid at 30 mg/kg, po administered 1 hr prior to and 7 hrs after ovalbumin challenge for 3 days measured 8 hrs after final dose by cell counting", "type": "functional", "conditions": "Lung", "summary_of_the_method": "as §1"}, "[8]": {"test": "Apparent permeability across human Caco2 cells at 1 uM after 2 hrs by LC/MS/MS analysis", "type": "ADME, cell-based", "conditions": "Caco-2"}, "Mus musculus [9]": {"test_system": "Mus musculus", "test": "Antiinflammatory activity in BALB/c mouse contact hypersensitivity model assessed as inhibition of FITC-mediated ear swelling at 3 mg/kg, po administered 1 hr prior to and 7 hrs after the FITC-challenge measured 24 hrs after final dose", "type": "functional", "summary_of_the_method": "(§2)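 Female 9-week-old BALB/c mice sensitized on days 0 and 1 with 0.5% FITC in acetone/dibutyl phthalate (sham group: vehicle only). Right ear challenged on day 6 with 0.5% FITC. Compound given by oral gavage 1 h before and 7 h after challenge. Ear thickness measured before and 24 h after challenge. Reported as mean % inhibition ± SEM.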"}, "[10]": {"test": "Half life in BALB/c mouse at 1 mg/kg, iv by LC/MS/MS analysis", "type": "ADME, organism-based", "parameters": "dose 1 mg/kg, route intravenous", "conditions": "in vivo"}, "[11]": {"test": "AUC in BALB/c mouse at 5 mg/kg, po by LC/MS/MS analysis", "type": "ADME, organism-based", "parameters": "dose 5 mg/kg, route oral", "conditions": "plasma"}, "[12]": {"test": "Intrinsic clearance in human liver microsomes assessed per mg of protein at 1 uM by LC/MS/MS analysis", "type": "ADME, Microsome"}, "[13]": {"target": "T3, Prostaglandin D2 receptor 2 (Mus musculus, UniProt Q9Z2J6)", "T3 sequence (Q9Z2J6 whole entry)": "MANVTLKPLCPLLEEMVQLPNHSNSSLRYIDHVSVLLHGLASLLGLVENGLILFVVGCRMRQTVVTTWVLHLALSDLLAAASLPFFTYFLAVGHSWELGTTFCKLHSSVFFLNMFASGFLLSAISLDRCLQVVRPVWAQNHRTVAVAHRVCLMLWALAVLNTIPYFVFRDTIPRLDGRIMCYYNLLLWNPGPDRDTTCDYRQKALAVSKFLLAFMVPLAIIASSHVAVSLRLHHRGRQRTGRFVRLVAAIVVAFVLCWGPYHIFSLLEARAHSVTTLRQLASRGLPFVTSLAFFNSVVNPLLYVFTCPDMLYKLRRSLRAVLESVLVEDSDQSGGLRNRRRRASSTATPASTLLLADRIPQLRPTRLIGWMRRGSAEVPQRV", "test": "Displacement of [3H]PGD2 from mouse CRTH2 expressed in human HEK cells by liquid scintillation counting", "type": "cell-based, HEK293", "summary_of_the_method": "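Mouse CRTH2 cDNA stably expressed in HEK293(EBNA) cells (hygromycin-selected) and membranes made by nitrogen cavitation. SPA competition uses 2–5 μg membranes, 1.5 nM [3H]PGD2, HEPES/KOH pH 7.4 with 10 mM MnCl2, 1% DMSO, 90 min at room temperature. Nonspecific binding defined with 1 μM PGD2. Ki by Cheng–Prusoff, ≥3 independent experiments.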"}, "[14]": {"target": "T1, Prostaglandin D2 receptor 2", "test": "Displacement of [3H]PGD2 from human CRTH2 expressed in chinese hamster CHO cells by liquid scintillation counting", "type": "cell-based", "summary_of_the_method": "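Scintillation proximity competition assay: 2–5 μg human CRTH2 cell membranes, 1.5 nM [3H]PGD2, WGA-SPA beads, 10 mM HEPES/KOH pH 7.4, 10 mM MnCl2, protease inhibitors, 1% DMSO; 90 min, room temperature, shaking. Nonspecific binding defined with 1 μM PGD2. Ki by Cheng–Prusoff, mean of ≥3 independent dose–response experiments.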"}, "[15]": {"test": "Oral bioavailability in BALB/c mouse at 5 mg/kg by LC/MS/MS analysis", "type": "ADME, organism-based", "conditions": "in vivo", "summary_of_the_method": "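Mouse PK after a 5 mg/kg oral dose.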"}, "Mus musculus [16]": {"test_system": "Mus musculus", "test": "Antiinflammatory activity in BALB/c mouse contact hypersensitivity model assessed as inhibition of FITC-mediated ear swelling at 10 mg/kg, po administered 1 hr prior to and 7 hrs after the FITC-challenge measured 24 hrs after final dose", "type": "functional", "summary_of_the_method": "as §2"}, "[17]": {"test": "Solubility of the compound at pH 7.4", "type": "physicochemical", "conditions": "buffer"}, "[18]": {"target": "T2, Prostaglandin D2 receptor", "test": "Binding affinity to DP1"}, "[19]": {"test": "Intrinsic clearance in rat liver microsomes assessed per mg of protein at 1 uM by LC/MS/MS analysis", "type": "ADME, Microsome"}, "[20]": {"test": "Half life in BALB/c mouse at 5 mg/kg, po by LC/MS/MS analysis", "type": "ADME, organism-based", "parameters": "dose 5 mg/kg, route oral", "conditions": "in vivo"}, "[21]": {"test": "Percentage unbound in rat plasma", "type": "ADME, cell-free"}, "[22]": {"test": "Percentage unbound in mouse plasma", "type": "ADME, cell-free"}, "Mus musculus [23]": {"test_system": "Mus musculus", "test": "Antiinflammatory activity in BALB/c mouse contact hypersensitivity model assessed as inhibition of FITC-mediated ear swelling at 30 mg/kg, po administered 1 hr prior to and 7 hrs after the FITC-challenge measured 24 hrs after final dose", "type": "functional", "summary_of_the_method": "as §2"}, "[24]": {"test": "Percentage unbound in human plasma", "type": "ADME, cell-free"}, "[25]": {"test": "Solubility of the compound at pH 1.2", "type": "physicochemical", "conditions": "buffer"}, "Mus musculus [26]": {"test_system": "Mus musculus", "test": "Antiinflammatory activity in BALB/c mouse model assessed as inhibition of ovalbumin-induced eosinophil accumulation in bronchoalveolar lavage fluid at 10 mg/kg, po administered 1 hr prior to and 7 hrs after ovalbumin challenge for 3 days measured 8 hrs after final dose by cell counting", "type": "functional", "conditions": "Lung", "summary_of_the_method": "as §1"}, "[27]": {"test": "AUC in BALB/c mouse at 1 mg/kg, po", "type": "ADME, organism-based", "parameters": "dose 1 mg/kg, route oral", "conditions": "plasma"}}, "note": "pIC50, pKi: −log10 of the molar value."}
{"smiles": "CCCS(=O)(=O)c1ccc(C)c(C#Cc2cc(Cl)ccc2OCC(=O)O)c1", "values": [{"measurement": "inhibition", "setting": "[1]", "value": 54, "unit": "%"}, {"measurement": "pIC50", "setting": "[2]", "value": 8.15}, {"measurement": "pIC50", "setting": "[3]", "value": 6.76}, {"measurement": "inhibition in vivo at 3 mg/kg", "setting": "Mus musculus [4]", "value": 29, "unit": "%"}, {"measurement": "CL/F", "setting": "[5]", "value": 16.7, "unit": "mL/min/kg"}, {"measurement": "pIC50", "setting": "[6]", "value": 5.00}, {"measurement": "inhibition in vivo at 30 mg/kg", "setting": "Mus musculus [7]", "value": 81, "unit": "%"}, {"measurement": "Papp at 2 h, 1 µM", "setting": "[8]", "value": 5.2, "unit": "×10⁻⁶ cm/s"}, {"measurement": "inhibition in vivo at 3 mg/kg", "setting": "Mus musculus [9]", "value": 23, "unit": "%"}, {"measurement": "half-life", "setting": "[10]", "value": 1.7, "unit": "h"}, {"measurement": "AUC", "setting": "[11]", "value": 3730, "unit": "ng·h/mL"}, {"measurement": "microsomal CLint at 1 µM", "setting": "[12]", "value": "< 10", "unit": "µL/min/mg"}, {"measurement": "pKi", "setting": "[13]", "value": 8.62}, {"measurement": "pKi", "setting": "[14]", "value": 8.70}, {"measurement": "bioavailability", "setting": "[15]", "value": 80, "unit": "%"}, {"measurement": "inhibition in vivo at 10 mg/kg", "setting": "Mus musculus [16]", "value": 56, "unit": "%"}, {"measurement": "solubility", "setting": "[17]", "value": 242, "unit": "µg/mL"}, {"measurement": "pKi", "setting": "[18]", "value": 5.80}, {"measurement": "microsomal CLint at 1 µM", "setting": "[19]", "value": "< 10", "unit": "µL/min/mg"}, {"measurement": "half-life", "setting": "[20]", "value": 3.9, "unit": "h"}, {"measurement": "fraction unbound", "setting": "[21]", "value": 0.004}, {"measurement": "fraction unbound", "setting": "[22]", "value": 0.008}, {"measurement": "inhibition in vivo at 30 mg/kg", "setting": "Mus musculus [23]", "value": 52, "unit": "%"}, {"measurement": "fraction unbound", "setting": "[24]", "value": 0.004}, {"measurement": "solubility", "setting": "[25]", "value": "< 2", "unit": "µg/mL"}, {"measurement": "inhibition in vivo at 10 mg/kg", "setting": "Mus musculus [26]", "value": 54, "unit": "%"}]}
{"smiles": "CS(=O)(=O)c1ccc(Cl)c(C#Cc2cc(Cl)ccc2OCC(=O)O)c1", "values": [{"measurement": "CL/F", "setting": "[5]", "value": 11.7, "unit": "mL/min/kg"}, {"measurement": "AUC", "setting": "[27]", "value": 1390, "unit": "ng·h/mL"}, {"measurement": "pKi", "setting": "[14]", "value": 8.46}, {"measurement": "bioavailability", "setting": "[15]", "value": 141, "unit": "%"}, {"measurement": "fraction unbound", "setting": "[21]", "value": 0.003}, {"measurement": "fraction unbound", "setting": "[22]", "value": 0.025}, {"measurement": "fraction unbound", "setting": "[24]", "value": 0.007}]}
